Columns and labels:
D(2) dopamine receptor [1] = target: T1, D(2) dopamine receptor (Homo sapiens, UniProt P14416); experiment: Displacement of [3H]spiperone from human cloned dopamine D2L receptor at 1 uM
Summary of the method: (§1)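 Single-point screen at 1 µM, reported as percent inhibition of radioligand binding: [3H]ketanserin at native rat 5-HT2A, [3H]nemonapride at human D4.2, [3H]spiperone at human D2L.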

D(4) dopamine receptor = target: T2, D(4) dopamine receptor (Homo sapiens, UniProt P21917); experiment: Displacement of [3H]nemonapride from human cloned dopamine D4.2 receptor
T2 sequence (P21917 whole entry): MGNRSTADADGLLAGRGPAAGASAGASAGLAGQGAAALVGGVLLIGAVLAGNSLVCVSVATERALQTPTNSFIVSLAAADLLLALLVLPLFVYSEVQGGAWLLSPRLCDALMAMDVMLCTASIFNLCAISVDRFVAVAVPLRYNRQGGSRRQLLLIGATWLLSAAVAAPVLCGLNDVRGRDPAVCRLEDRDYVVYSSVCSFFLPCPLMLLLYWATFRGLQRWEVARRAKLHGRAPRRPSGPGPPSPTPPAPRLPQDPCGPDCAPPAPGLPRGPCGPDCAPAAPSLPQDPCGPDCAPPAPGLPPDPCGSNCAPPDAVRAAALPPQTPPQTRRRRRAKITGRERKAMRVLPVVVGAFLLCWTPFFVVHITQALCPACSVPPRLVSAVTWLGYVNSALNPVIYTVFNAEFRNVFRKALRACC
Summary of the method: (§2)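 Radioligands were [3H]ketanserin for native rat 5-HT2A, [3H]nemonapride for cloned human D4.2 and [3H]spiperone for cloned human D2L. Ki was determined only for compounds giving >50% inhibition in a 1 µM screen. Values are mean ± SD, n ≥ 2 unless noted.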

[2] = target: T3, D(4) dopamine receptor (Homo sapiens) (UniProt P21917); experiment: Displacement of [3H]nemonapride from human cloned dopamine D4.2 receptor at 1 uM; summary of the method: as §1
T3 sequence (whole entry): T2 sequence (P21917 whole entry)

[3] = target: 5-hydroxytryptamine receptor 2A (Rattus norvegicus) (UniProt P14842); experiment: Displacement of [3H]ketanserin from rat cloned 5HT2A receptor at 1 uM
Sequence of 5-hydroxytryptamine receptor 2A (Rattus norvegicus) (P14842 whole entry): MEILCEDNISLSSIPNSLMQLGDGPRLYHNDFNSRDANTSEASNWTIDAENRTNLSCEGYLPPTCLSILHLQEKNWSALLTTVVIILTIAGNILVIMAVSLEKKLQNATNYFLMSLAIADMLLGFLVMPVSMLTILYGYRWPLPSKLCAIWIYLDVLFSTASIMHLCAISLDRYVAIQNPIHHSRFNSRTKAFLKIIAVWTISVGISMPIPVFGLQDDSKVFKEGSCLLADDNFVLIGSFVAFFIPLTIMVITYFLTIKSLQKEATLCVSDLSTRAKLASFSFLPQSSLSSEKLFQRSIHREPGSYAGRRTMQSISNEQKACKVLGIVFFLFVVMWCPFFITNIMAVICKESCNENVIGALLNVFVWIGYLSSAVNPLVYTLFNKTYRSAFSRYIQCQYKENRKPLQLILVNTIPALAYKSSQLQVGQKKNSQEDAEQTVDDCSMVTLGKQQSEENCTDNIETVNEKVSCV

D(2) dopamine receptor [4] = target: T1, D(2) dopamine receptor; experiment: Displacement of [3H]spiperone from human cloned dopamine D2L receptor; summary of the method: as §2

T1 sequence (P14416 whole entry): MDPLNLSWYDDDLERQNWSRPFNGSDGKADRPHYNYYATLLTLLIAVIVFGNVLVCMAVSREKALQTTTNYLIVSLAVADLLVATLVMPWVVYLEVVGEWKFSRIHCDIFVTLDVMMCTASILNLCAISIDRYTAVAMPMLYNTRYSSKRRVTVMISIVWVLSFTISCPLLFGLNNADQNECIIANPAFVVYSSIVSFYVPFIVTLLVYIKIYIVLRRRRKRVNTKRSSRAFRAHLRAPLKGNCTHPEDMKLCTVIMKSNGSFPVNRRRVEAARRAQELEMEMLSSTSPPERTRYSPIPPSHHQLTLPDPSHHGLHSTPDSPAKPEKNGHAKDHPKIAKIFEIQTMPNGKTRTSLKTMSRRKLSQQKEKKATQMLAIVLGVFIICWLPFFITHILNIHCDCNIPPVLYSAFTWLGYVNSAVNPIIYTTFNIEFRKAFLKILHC

Row | Structure (SMILES) | Activity (D(2) dopamine receptor [1]) | Ki (D(4) dopamine receptor) | Activity [2] | Activity [3] | Ki (D(2) dopamine receptor [4])
1 | O=C(NC1CCN(CCc2ccccc2)CC1)c1cccc2ccccc12 | 3% | 0.23 µM |  |  | 
2 | CC(c1ccccc1)N1CCC(NC(=O)c2ccc3ccccc3c2)CC1 (centres undefined) |  | 0.029 µM |  |  | 
3 | O=C(c1cccc2ccccc12)N1CCC(NCc2ccccc2)CC1 | 0% |  | 1% | 10% | 
4 | O=C(c1cccc2ccccc12)N1CCC(NCCc2ccccc2)CC1 | 0% |  | 16% |  | 
5 | CC(c1ccccc1)N1CCC(NC(=O)c2cccc3ccccc23)CC1 (centres undefined) | 11% |  | 21% |  | 
6 | O=C(NC1CCN(Cc2ccccc2)CC1)c1ccc2ccccc2c1 |  | 0.011 µM |  |  | > 1 µM
7 | O=C(c1ccc2ccccc2c1)N1CCC(NCCCc2ccccc2)CC1 | 0% | 0.222 µM |  | 41% | 
8 | O=C(c1cccc2ccccc12)N1CCC(NCCCc2ccccc2)CC1 | 0% |  | 52% | 35% | 
9 | O=C(NC1CCN(CC[C@H](O)c2ccccc2)CC1)c1cccc2ccccc12 | 0% |  | 45% |  | 
10 | O=C(NC1CCN(Cc2ccccc2)CC1)c1cccc2ccccc12 |  | 0.162 µM |  |  | > 1 µM
11 | O=C(NC1CCN(CCCc2ccccc2)CC1)c1cccc2ccccc12 | 9% | 0.071 µM |  |  | 
12 | O=C(c1ccc2ccccc2c1)N1CCC(NCC[C@H](O)c2ccccc2)CC1 |  |  | 49% |  | 
13 | O=C(NC1CCN(CCCCc2ccccc2)CC1)c1cccc2ccccc12 | 18% | 0.362 µM |  |  | 
14 | O=C(c1ccc2ccccc2c1)N1CCC(NCc2ccccc2)CC1 | 0% | 0.167 µM |  | 8% | 
15 | O=C(NC1CCN(CCc2ccccc2)CC1)c1ccc2ccccc2c1 | 7% | 0.139 µM |  |  | 
16 | O=C(NC1CCN(CCCc2ccccc2)CC1)c1ccc2ccccc2c1 | 13% | 0.063 µM |  |  | 
17 | O=C(c1ccc2ccccc2c1)N1CCC(NCCc2ccccc2)CC1 | 0% | 0.21 µM |  | 50% | 
18 | O=C(NC1CCN(CCCCc2ccccc2)CC1)c1ccc2ccccc2c1 | 22% | 0.281 µM |  |  | 
